Data taken from article PMC9771833 (International Journal for Parasitology: Drugs and Drug …, 2022).

Key:
[1] = system: Plasmodium berghei NAT (atovaquone-resistant strain); assay: 4-day suppression test in P. berghei NAT-infected ICR mice; format: in vivo
In short: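 Female 7-week-old ICR-1 mice (6/group) infected i.p. with 10^7 P. berghei NAT-infected erythrocytes. Dosing began 1 dpi: test compound at 10, 20 or 30 mg/kg, once daily for 4 days. Controls were DHA 10, atovaquone 4 and chloroquine 10 mg/kg, given i.v. once daily for 4 days. Parasitemia was measured daily by FACS of tail blood. Weight and survival were recorded daily to 15 dpi.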

[2] = system: Plasmodium berghei NAT (atovaquone-resistant strain); assay: Hematological analysis of P. berghei NAT-infected mice; format: in vivo
In short: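 Same P. berghei NAT-infected ICR-1 mouse model: 10^7 infected erythrocytes given i.p., test compound or control drug once daily for 4 days from 1 dpi. Blood was taken at 3, 6, 9 and 12 dpi and run on an automated blood cell counter for WBC, RBC, haemoglobin and hematocrit.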

[3] = In vitro cytotoxicity in Vero cells; format: cell-based, African green monkey (Chlorocebus sp.); conditions: African green monkey, Vero cells (kidney epithelial cells), CC50, Vero cell, mean ± SD
In short: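 Vero cells were pre-seeded 12 h, then exposed to serially diluted test compound or control drugs for 48 h. Viability was read with CellTiter 96 AQueous One reagent at 490 nm absorbance. CC50 was calculated from the concentration–response data.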

[4] = system: Plasmodium falciparum 3D7; format: cell-based; conditions: 3D7 (CQ Sensitive); relative to SKM13
P. f K1 (CQ Resistant) = format: cell-based, Plasmodium falciparum; conditions: relative to SKM13
[5] = system: eIF2α phosphorylation (ER stress response); assay: Western blotting of phosphorylated eIF2α in trophozoite lysates; format: cell-based, Plasmodium falciparum; conditions: trophozoites treated 90 min, Western blot
In short: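 P. falciparum trophozoite cultures (5% hematocrit, 5% parasitemia) were plated 10–12 h, then drug-treated at 37 °C. Parasites were freed with 0.15% saponin, lysed in RIPA, run on 10% Bis-Tris SDS-PAGE and transferred to PVDF. Blots were blocked in 5% BSA and probed overnight at 4 °C with anti-phospho-eIF2α (1:1000), anti-eIF2α (1:3000) and anti-PfEF1α (5 μg/mL) as loading control. Detection used HRP secondaries and ECL.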

Row | Compound | body weight ([1]; 4 mg/kg) | parasitemia density ([1]; 4 mg/kg i.v.) | survival rate ([1]; 4 mg/kg i.v. once a day for four days, 15 dpi, ICR mice n = 6) [%] | WBC counts ([2]; 4 mg/kg, compared with infected untreated mice (WBC increased at 9 to 12 dpi)) | CC50 at 48 h [3] [µM] | Relative SI [4] | Relative SI (P. f K1 (CQ Resistant)) | body weight ([1]; 10 mg/kg) | parasite density (parasitemia) ([1]; 10 mg/kg i.v., all observation period, p < 0.001) | WBC counts, HCT and Hgb ([2]; 10 mg/kg, infected mice, 3-12 dpi) | phosphorylation of eIF2α [5]
1 | O=C1C(O)=C([C@H]2CC[C@H](c3ccc(Cl)cc3)CC2)C(=O)c2ccccc21 [Atovaquone] | decreased | did not suppress parasitemia density | 33 | same pattern of haematological result |  |  |  |  |  |  | 
2 | CCN(CC)CCCC(C)Nc1ccnc2cc(Cl)ccc12 (centres unmarked) [Chloroquine] |  |  |  |  | 120 ± 16.4 | 20.93 | 7.81 | maintained normal mouse body weight | significantly reduced | did not affect | did not increase phosphorylation of eIF2α
3 | C[C@H]1[C@@H](O)O[C@@H]2O[C@@]3(C)CC[C@H]4[C@H](C)CC[C@@H]1[C@@]24OO3 [DHA, Dihydroartemisinin] |  |  |  |  | 31.3 ± 8.94 | 4.84 | 3.97 |  |  |  | 
